Assay results as given in BindingDB's records for doi:10.1016/j.ejmech.2016.08.061 (South China University of Technology, 2017).

Tests used:
[1] = target: Cholinesterase (Equus caballus, UniProt P81908); experiment: Irreversible inhibition of equine serum BuChE assessed as second order carbamylation rate constant using S-butyrylthiocholine iodide as substrate preincubated up to 45 mins followed by substrate addition measured after 5 mins; settings: read-out: kon (M-1-s-1)
Summary of the method: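 Equine BChE, pH 8, 37°C, was preincubated for 1, 2, 4, 8, 15, 30 and 45 min with inhibitor at 1×10^-7 to 5×10^-6 M (seven levels). Residual activity was read by Ellman with BTCh and normalised to a water control at each time. kobs came from a one-phase exponential decay fit; k_I1 came from the linear kobs versus concentration relation.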

[2] = target: Cholinesterase (Homo sapiens, UniProt P06276); experiment: Irreversible inhibition of human plasma BuChE assessed as second order carbamylation rate constant using S-butyrylthiocholine iodide as substrate preincubated up to 45 mins followed by substrate addition measured after 5 mins; settings: read-out: kon (M-1-s-1)
Cholinesterase (Homo sapiens, UniProt P06276), sequence (P06276 whole entry): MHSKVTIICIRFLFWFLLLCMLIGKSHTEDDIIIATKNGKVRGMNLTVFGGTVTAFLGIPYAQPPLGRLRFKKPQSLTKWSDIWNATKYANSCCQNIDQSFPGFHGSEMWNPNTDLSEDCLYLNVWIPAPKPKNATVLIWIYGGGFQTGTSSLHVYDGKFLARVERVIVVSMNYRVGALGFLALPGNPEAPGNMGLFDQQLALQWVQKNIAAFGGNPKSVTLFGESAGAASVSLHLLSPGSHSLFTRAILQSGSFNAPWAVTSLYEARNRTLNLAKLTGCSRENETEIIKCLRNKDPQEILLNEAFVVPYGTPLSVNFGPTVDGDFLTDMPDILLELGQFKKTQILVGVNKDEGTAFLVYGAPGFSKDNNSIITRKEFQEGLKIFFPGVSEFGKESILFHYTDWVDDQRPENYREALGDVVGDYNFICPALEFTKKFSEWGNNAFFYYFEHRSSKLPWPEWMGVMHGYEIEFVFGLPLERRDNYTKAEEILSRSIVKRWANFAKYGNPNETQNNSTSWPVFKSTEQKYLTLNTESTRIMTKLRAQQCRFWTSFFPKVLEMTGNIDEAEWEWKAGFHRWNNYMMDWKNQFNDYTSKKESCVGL
Summary of the method: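 Diluted human plasma BChE was preincubated for 1–45 min with inhibitor at 5×10^-9, 1×10^-8, 2.5×10^-8 and 5×10^-8 M. Residual Ellman activity with BTCh at pH 8 was normalised to a water control. kobs came from a one-phase exponential fit; k_I1 came from the slope of kobs versus concentration.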

Cholinesterase (Equus caballus, UniProt P81908), sequence (P81908 whole entry): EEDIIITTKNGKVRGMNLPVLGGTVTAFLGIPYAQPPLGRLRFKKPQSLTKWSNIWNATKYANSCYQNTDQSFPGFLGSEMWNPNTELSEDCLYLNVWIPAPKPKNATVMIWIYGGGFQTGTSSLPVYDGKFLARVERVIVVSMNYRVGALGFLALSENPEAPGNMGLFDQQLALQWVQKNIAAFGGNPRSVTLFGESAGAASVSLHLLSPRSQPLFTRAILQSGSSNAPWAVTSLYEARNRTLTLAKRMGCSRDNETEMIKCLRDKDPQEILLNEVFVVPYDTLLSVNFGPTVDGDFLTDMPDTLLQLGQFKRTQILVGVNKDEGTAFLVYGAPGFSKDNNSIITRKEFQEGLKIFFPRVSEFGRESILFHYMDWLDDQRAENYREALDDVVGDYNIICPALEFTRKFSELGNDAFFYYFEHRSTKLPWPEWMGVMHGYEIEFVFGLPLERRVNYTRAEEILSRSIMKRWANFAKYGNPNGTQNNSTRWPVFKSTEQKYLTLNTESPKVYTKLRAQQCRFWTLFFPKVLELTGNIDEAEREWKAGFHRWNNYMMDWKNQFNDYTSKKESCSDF

SMILES	kon [1] [M⁻¹ s⁻¹]	kon [2] [M⁻¹ s⁻¹]
CCN(C)C(=O)Oc1cc(OC(=O)N(C)CC)cc(C(O)CNC(C)(C)CC)c1 (centres undefined)	2480	122000
CCC(C)(C)NCC(O)c1cc(OC(=O)N(C)C)cc(OC(=O)N(C)C)c1 (centres undefined)	2370	100000
